Results: ChEMBL document CHEMBL1166008, “A new class of potential anti-tuberculosis agents: Synthesis and preliminary evaluation of novel acrylic acid ethyl ester derivatives” (Bioorg Med Chem, 2010)
Values after ≈ are worked out from the molar mass of the structure shown.

Experiments:
[1] = tested on: Mycolicibacterium smegmatis; experiment: Antimycobacterial activity against Mycobacterium smegmatis after 48 hrs by microtiter plate method; type: functional
Summary of the method: (§1)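 Broth microdilution MIC in Middlebrook 7H9 broth with 10% OADC. Mycobacterial cultures grown statically seven days in the same medium at 35 °C. Plates incubated 48 h at 35 °C and scored growth/no growth. Rifampin positive control.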

Staphylococcus aureus = experiment: Antibacterial activity against Staphylococcus aureus ATCC 29213 after 18 to 24 hrs by microtiter plate method; type: functional
Summary of the method: (§2)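 Broth microdilution MIC in cation-adjusted Mueller–Hinton broth. Cultures grown statically overnight on tryptic soy agar at 35 °C. Plates incubated 18–24 h at 35 °C and scored growth/no growth. Tetracycline control included.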

Bacillus cereus = experiment: Antibacterial activity against Bacillus cereus after 18 to 24 hrs by microtiter plate method; type: functional; summary of the method: as §2
Escherichia coli = experiment: Antibacterial activity against Escherichia coli ATCC 25922 after 18 to 24 hrs by microtiter plate method; type: functional; summary of the method: as §2
[2] = tested on: Mycobacterium tuberculosis; experiment: Antimycobacterial activity against Mycobacterium tuberculosis H37Rv after 48 hrs by green fluorescent protein-based assay; type: functional
Summary of the method: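 M. tuberculosis H37Rv carrying high-copy pHIGH22 plasmid expressing GFP. Killing read as loss of GFP fluorescence. Isoniazid and rifampin positive controls.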

[3] = tested on: Mycolicibacterium fortuitum; experiment: Antimycobacterial activity against Mycobacterium fortuitum after 48 hrs by microtiter plate method; type: functional; summary of the method: as §1
Mycobacterium kansasii = experiment: Antimycobacterial activity against Mycobacterium kansasii after 48 hrs by microtiter plate method; type: functional; summary of the method: as §1
Mycobacteroides chelonae = experiment: Antimycobacterial activity against Mycobacterium chelonae after 48 hrs by microtiter plate method; type: functional; summary of the method: as §1
Mycobacterium avium = experiment: Antimycobacterial activity against Mycobacterium avium after 48 hrs by microtiter plate method; type: functional; summary of the method: as §1
[4] = tested on: Mycobacterium intracellulare; experiment: Antimycobacterial activity against Mycobacterium intracellular after 48 hrs by microtiter plate method; type: functional; summary of the method: as §1
J774.A1 = experiment: Cytotoxicity against mouse J774A1 cells after 24 hrs by trypan blue exclusion assay; type: cell-based; settings: J774.A1, 24 h
Summary of the method: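 Murine J774A.1 monocytes seeded at 1 × 10^6/well in RPMI 1640. Next day, twofold dilutions of drug in PBS added. Following day, trypan blue added for 10 min, then dead (blue) and live cells counted in three fields per well. IC50 taken as concentration giving 50% dead cells.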

| Structure (SMILES) | MIC [1] [µg/mL] | MIC (Staphylococcus aureus) [µg/mL] | MIC (Bacillus cereus) [µg/mL] | MIC (Escherichia coli) [µg/mL] | MIC [2] [µg/mL] | MIC [3] [µg/mL] | MIC (Mycobacterium kansasii) [µg/mL] | MIC (Mycobacteroides chelonae) [µg/mL] | MIC (Mycobacterium avium) [µg/mL] | MIC [4] [µg/mL] | IC50 (J774.A1) [µg/mL] |
| --- | --- | --- | --- | --- | --- | --- | --- | --- | --- | --- | --- |
| CCOC(=O)/C=C\Sc1ccccc1C(C)C | > 128 | > 128 | > 128 | > 128 |  |  |  |  |  |  |  |
| CCOC(=O)/C=C\Oc1ccc(F)cc1 | > 128 | > 128 | > 128 | > 128 |  |  |  |  |  |  |  |
| CCOC(=O)/C=C\Oc1ccccc1C | > 128 | > 128 | > 128 | > 128 |  |  |  |  |  |  |  |
| CCOC(=O)/C=C\Oc1cccnc1 | > 128 | > 128 | > 128 | > 128 |  |  |  |  |  |  |  |
| CCOC(=O)/C=C\n1nnnc1SC | 128 (≈ 597 µM) | > 128 | > 128 | > 128 |  |  |  |  |  |  |  |
| CCOC(=O)/C=C\Sc1ccc2ccccc2c1 | 64 (≈ 248 µM) | 128 (≈ 495 µM) | > 128 | > 128 |  |  |  |  |  |  |  |
| CCOC(=O)/C=C\Sc1ccc(C(C)(C)C)cc1 | 16 (≈ 60.5 µM) | > 128 | > 128 | > 128 | 25 (≈ 94.6 µM) | 4 (≈ 15.1 µM) | 16 (≈ 60.5 µM) | 8 (≈ 30.3 µM) | 64 (≈ 242 µM) | 128 (≈ 484 µM) | 150 (≈ 567 µM) |
| CCOC(=O)/C=C\Sc1nc2ccccc2s1 | 32 (≈ 121 µM) | > 128 | > 128 | > 128 | 25 (≈ 94.2 µM) | 16 (≈ 60.3 µM) | 8 (≈ 30.1 µM) | 8 (≈ 30.1 µM) | 64 (≈ 241 µM) | 16 (≈ 60.3 µM) | 200 (≈ 754 µM) |
| CCOC(=O)/C=C\Oc1cc(OC)cc(OC)c1 | 128 (≈ 507 µM) | > 128 | > 128 | > 128 |  |  |  |  |  |  |  |
| CCOC(=O)/C=C\Oc1ccc(C(C)(C)C)cc1 | 128 (≈ 515 µM) | > 128 | > 128 | > 128 |  |  |  |  |  |  |  |
| CCOC(=O)/C=C\Oc1cccc(F)c1 | > 128 | > 128 | > 128 | > 128 |  |  |  |  |  |  |  |
| CCOC(=O)/C=C\Oc1cccc([N+](=O)[O-])c1 | 64 (≈ 270 µM) | 64 (≈ 270 µM) | > 128 | > 128 |  |  |  |  |  |  |  |
| CCOC(=O)/C=C\n1nnc2ccccc21 | > 128 | > 128 | > 128 | > 128 |  |  |  |  |  |  |  |
| CCOC(=O)/C=C\Sc1ncccn1 | 64 (≈ 304 µM) | > 128 | > 128 | > 128 |  |  |  |  |  |  |  |
| CCOC(=O)/C=C\Sc1ccccc1C(=O)OC | 64 (≈ 240 µM) | > 128 | > 128 | > 128 |  |  |  |  |  |  |  |
| CCOC(=O)/C=C\Sc1cccc2ccccc12 | 128 (≈ 495 µM) | > 128 | > 128 | > 128 |  |  |  |  |  |  |  |
| CCOC(=O)/C=C\n1ncc2ccccc21 | > 128 | > 128 | > 128 | > 128 |  |  |  |  |  |  |  |

| Structure (SMILES) | MIC [1] [µg/mL] | MIC (Staphylococcus aureus) [µg/mL] | MIC (Bacillus cereus) [µg/mL] | MIC (Escherichia coli) [µg/mL] | MIC [2] [µg/mL] | MIC [3] [µg/mL] | MIC (Mycobacterium kansasii) [µg/mL] | MIC (Mycobacteroides chelonae) [µg/mL] | MIC (Mycobacterium avium) [µg/mL] | MIC [4] [µg/mL] | IC50 (J774.A1) [µg/mL] |
| --- | --- | --- | --- | --- | --- | --- | --- | --- | --- | --- | --- |
| CCOC(=O)/C=C\Oc1ccccc1C(=O)OC | > 128 | > 128 | > 128 | > 128 |  |  |  |  |  |  |  |
| CCOC(=O)/C=C\Oc1cccc2ccccc12 | 64 (≈ 264 µM) | > 128 | > 128 | > 128 |  |  |  |  |  |  |  |
| CCOC(=O)/C=C\Oc1ccc2ccccc2c1 | 128 (≈ 528 µM) | > 128 | > 128 | > 128 |  |  |  |  |  |  |  |
| CCOC(=O)/C=C\Oc1nc2ccccc2s1 | 128 (≈ 513 µM) | > 128 | > 128 | > 128 |  |  |  |  |  |  |  |
| CCOC(=O)/C=C\Sc1ccc(O)cc1 | 64 (≈ 285 µM) | 128 (≈ 571 µM) | 128 (≈ 571 µM) | > 128 |  |  |  |  |  |  |  |
| CCOC(=O)/C=C\Sc1cccs1 | 128 (≈ 597 µM) | > 128 | > 128 | > 128 |  |  |  |  |  |  |  |
| CCOC(=O)/C=C\SC1CCCCC1 | > 128 | > 128 | > 128 | > 128 |  |  |  |  |  |  |  |
| CCOC(=O)/C=C\n1ccc2ccccc21 | > 128 | > 128 | > 128 | > 128 |  |  |  |  |  |  |  |
| CCOC(=O)/C=C\Sc1ccccn1 | 128 (≈ 612 µM) | > 128 | > 128 | > 128 |  |  |  |  |  |  |  |
| CCOC(=O)/C=C\n1ccnc1 | > 128 | > 128 | > 128 | > 128 |  |  |  |  |  |  |  |
| CCOC(=O)/C=C\Oc1ccc(C(N)=O)cc1 | > 128 | > 128 | > 128 | > 128 |  |  |  |  |  |  |  |
| CCOC(=O)/C=C\n1cccn1 | > 128 | > 128 | > 128 | > 128 |  |  |  |  |  |  |  |
| CCOC(=O)/C=C\Oc1ccccc1C(C)C | > 128 | > 128 | > 128 | > 128 |  |  |  |  |  |  |  |
| CCOC(=O)/C=C\Oc1ccsc1C(=O)OC | > 128 | > 128 | > 128 | > 128 |  |  |  |  |  |  |  |
| NNC(=O)c1ccncc1 [ISONIAZID] |  |  |  |  | 0.25 (≈ 1.82 µM) |  |  |  |  |  |  |
| N#Cc1cccc(/C=C/SC2=NCCS2)c1 [PHENOTHIOSTYRENE] | 64 (≈ 260 µM) | > 128 | > 128 | > 128 |  |  |  |  |  |  |  |
| CO[C@H]1/C=C/O[C@@]2(C)Oc3c(C)c(O)c4c(O)c(c(/C=N/N5CCN(C)CC5)c(O)c4c3C2=O)NC(=O)/C(C)=C\C=C\[C@H](C)[C@H](O)[C@@H](C)[C@@H](O)[C@@H](C)[C@H](OC(C)=O)[C@@H]1C [RIFAMPIN] | 64 (≈ 77.8 µM) |  |  |  | < 0.03 |  |  |  |  |  |  |
